From ChEMBL document CHEMBL3351861, “New synthetic sulfone derivatives inhibit growth, adhesion and the leucine arylamidase APE2 gene expression of Candida albicans in vitro” (2015)
Converted amounts (≈) assume the structure as drawn.

Experiments:
Candida albicans [1] = assay: Inhibition of cell adhesion of compound pre-treated Candida albicans CAI4 expressing delta-efg1 gene to human Caco2 cells assessed as cell adhesion level at 16 ug/ml pre-incubated for 18 hrs by colony counting method (reference value: 2.1 +/- 3.52%); format: functional, Caco-2; set-up: scale not given: the % may be the effect or the level left
Candida albicans [2] = assay: Antifungal activity against Candida albicans 90028 assessed as growth inhibition at 16 ug/ml by CLSI M27-A3 method; format: functional; settings: read-out: GI
Procedure, shortened: (§1)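 CLSI M27-A3 broth microdilution in RPMI, read after 48 h. Strains pre-grown 18 h in YEPD at 30°C. Final inoculum 0.5×10^2–2.5×10^3 cells/ml. Two-fold dilutions in RPMI came from a 1600 µg/ml stock in water with 9% DMSO; final DMSO was 0.09%. OD405 read, % inhibition = 100 − (CTW−SCW)/(GCW−SCW). Triplicate on three occasions, mean±SD.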

Candida albicans [3] = assay: Inhibition of cell adhesion of compound pre-treated Candida albicans 90028 to human Caco2 cells assessed as cell adhesion level at 16 ug/ml pre-incubated for 18 hrs by colony counting method (reference value: 1.58 +/- 0.67%); format: functional, Caco-2; set-up: scale not given: the % may be the effect or the level left
Candida albicans [4] = assay: Antifungal activity against Candida albicans 90028 assessed as growth inhibition at 4 ug/ml by CLSI M27-A3 method; format: functional; settings: read-out: GI; procedure, shortened: as §1
Candida albicans [5] = assay: Inhibition of cell adhesion of compound pre-treated Candida albicans CAI4 expressing delta-efg1/delta-cph1 gene to human Caco2 cells assessed as cell adhesion level at 16 ug/ml pre-incubated for 18 hrs by colony counting method (reference value: 1.22 +/- 0.78%); format: functional, Caco-2; set-up: scale not given: the % may be the effect or the level left
Candida albicans [6] = assay: Antifungal activity against Candida albicans CAI4 expressing delta-cph1/delta-efg1 gene assessed as growth inhibition at 16 ug/ml by CLSI M27-A3 method; format: functional; settings: read-out: GI; procedure, shortened: as §1
Candida albicans [7] = assay: Antifungal activity against Candida albicans CAI4 expressing delta-cph1 (CPH1) gene assessed as growth inhibition at by CLSI M27-A3 method; format: functional
Candida albicans [8] = assay: Inhibition of cell adhesion of compound pre-treated Candida albicans CAI4 expressing delta-efg1 gene to human Caco2 cells assessed as cell adhesion level at 2 ug/ml pre-incubated for 18 hrs by colony counting method (reference value: 2.1 +/- 3.52%); format: functional, Caco-2; set-up: scale not given: the % may be the effect or the level left
Candida albicans [9] = assay: Inhibition of cell adhesion of compound pre-treated Candida albicans CAI4 expressing delta-cph1 (CPH1) gene to human Caco2 cells assessed as cell adhesion level at 4 ug/ml pre-incubated for 18 hrs by colony counting method (reference value: 5.37 +/- 12.4%); format: functional, Caco-2; set-up: scale not given: the % may be the effect or the level left
Candida albicans [10] = assay: Antifungal activity against Candida albicans CAI4 expressing delta-cph1/delta-efg1 (EFG1) gene assessed as growth inhibition at 16 ug/ml by CLSI M27-A3 method; format: functional; settings: read-out: GI; procedure, shortened: as §1
Candida albicans [11] = assay: Inhibition of cell adhesion of compound pre-treated Candida albicans CAI4 expressing delta-cph1/delta-efg1 (EFG1) gene to human Caco2 cells assessed as cell adhesion level at 16 ug/ml pre-incubated for 18 hrs by colony counting method (reference value: 1.24 +/- 1.06%); format: functional, Caco-2; set-up: scale not given: the % may be the effect or the level left
Candida albicans [12] = assay: Antifungal activity against Candida albicans 90028 assessed as growth inhibition at 1 ug/ml by CLSI M27-A3 method; format: functional; settings: read-out: GI; procedure, shortened: as §1
Candida albicans [13] = assay: Inhibition of cell adhesion of compound pre-treated Candida albicans CAI4 expressing delta-cph1 gene to human Caco2 cells assessed as cell adhesion level at 8 ug/ml pre-incubated for 18 hrs by colony counting method (reference value: 1.6 +/- 0.65%); format: functional, Caco-2; set-up: scale not given: the % may be the effect or the level left
Candida albicans [14] = assay: Antifungal activity against Candida albicans CAI4 expressing delta-efg1 gene assessed as growth inhibition at 4 ug/ml by CLSI M27-A3 method; format: functional; settings: read-out: GI
Procedure, shortened: (§2)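 CLSI M27-A3 broth microdilution in RPMI. Final inoculum 0.5×10^2 to 2.5×10^3 cells/ml. Seven two-fold concentrations from 0.25 to 16 µg/ml, with DMSO held at 0.09% (v/v) in all wells. Compound-free growth controls and sterility controls are run for each strain. […] Triplicate on three occasions.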

Candida albicans [15] = assay: Antifungal activity against Candida albicans CAI4 expressing delta-efg1 (EFG1) gene assessed as growth inhibition at 4 ug/ml by CLSI M27-A3 method; format: functional; settings: read-out: GI; procedure, shortened: as §1
Candida albicans [16] = assay: Antifungal activity against Candida albicans CAI4 expressing delta-cph1 gene assessed as growth inhibition at by CLSI M27-A3 method; format: functional
Candida albicans [17] = assay: Antifungal activity against Candida albicans CAI4 expressing delta-cph1/delta-efg1 gene assessed as growth inhibition at 2 ug/ml by CLSI M27-A3 method; format: functional; settings: read-out: GI; procedure, shortened: as §1
Candida albicans [18] = assay: Antifungal activity against Candida albicans CAI4 expressing delta-cph1/delta-efg1 (EFG1) gene assessed as growth inhibition at 1 ug/ml by CLSI M27-A3 method; format: functional; settings: read-out: GI; procedure, shortened: as §1
Candida albicans [19] = assay: Inhibition of cell adhesion of compound pre-treated Candida albicans CAI4 expressing delta-cph1 (CPH1) gene to human Caco2 cells assessed as cell adhesion level at 2 ug/ml pre-incubated for 18 hrs by colony counting method (reference value: 5.37 +/- 12.4%); format: functional, Caco-2; set-up: scale not given: the % may be the effect or the level left
Candida albicans [20] = assay: Antifungal activity against Candida albicans CAI4 expressing delta-cph1/delta-efg1 gene assessed as growth inhibition at 4 ug/ml by CLSI M27-A3 method; format: functional; settings: read-out: GI; procedure, shortened: as §1
Candida albicans [21] = assay: Antifungal activity against Candida albicans CAI4 expressing delta-cph1/delta-efg1 gene assessed as growth inhibition at 0.5 ug/ml by CLSI M27-A3 method; format: functional; settings: read-out: GI; procedure, shortened: as §1
Candida albicans [22] = assay: Inhibition of cell adhesion of compound pre-treated Candida albicans CAI4 expressing delta-cph1/delta-efg1 (EFG1) gene to human Caco2 cells assessed as cell adhesion level at 8 ug/ml pre-incubated for 18 hrs by colony counting method (reference value: 1.24 +/- 1.06%); format: functional, Caco-2; set-up: scale not given: the % may be the effect or the level left
Candida albicans [23] = assay: Antifungal activity against Candida albicans CAI4 expressing delta-cph1/delta-efg1 (EFG1) gene assessed as growth inhibition at by CLSI M27-A3 method; format: functional
Candida albicans [24] = assay: Antifungal activity against Candida albicans 90028 assessed as growth inhibition at 0.5 ug/ml by CLSI M27-A3 method; format: functional; settings: read-out: GI; procedure, shortened: as §1
Candida albicans [25] = assay: Antifungal activity against Candida albicans CAI4 expressing delta-efg1 gene assessed as growth inhibition at 2 ug/ml by CLSI M27-A3 method; format: functional; settings: read-out: GI; procedure, shortened: as §2
Candida albicans [26] = assay: Antifungal activity against Candida albicans CAI4 expressing delta-cph1 gene assessed as growth inhibition at 8 ug/ml by CLSI M27-A3 method; format: functional; settings: read-out: GI; procedure, shortened: as §1
Candida albicans [27] = assay: Inhibition of cell adhesion of compound pre-treated Candida albicans CAI4 expressing delta-efg1/delta-cph1 gene to human Caco2 cells assessed as cell adhesion level at 8 ug/ml pre-incubated for 18 hrs by colony counting method (reference value: 1.22 +/- 0.78%); format: functional, Caco-2; set-up: scale not given: the % may be the effect or the level left
Candida albicans [28] = assay: Inhibition of cell adhesion of compound pre-treated Candida albicans CAI4 expressing delta-efg1 (EFG1) gene to human Caco2 cells assessed as cell adhesion level at 16 ug/ml pre-incubated for 18 hrs by colony counting method (reference value: 2.6 +/- 2.33%); format: functional, Caco-2; set-up: scale not given: the % may be the effect or the level left
Candida albicans [29] = assay: Inhibition of cell adhesion of compound pre-treated Candida albicans CAI4 expressing delta-efg1/delta-cph1 gene to human Caco2 cells assessed as cell adhesion level at 4 ug/ml pre-incubated for 18 hrs by colony counting method (reference value: 1.22 +/- 0.78%); format: functional, Caco-2; set-up: scale not given: the % may be the effect or the level left

| Structure (SMILES) | Activity (Candida albicans [1]) [%] | inhibition of growth at 16 µg/mL (Candida albicans [2]) [%] | Activity (Candida albicans [3]) [%] | inhibition of growth at 4 µg/mL (Candida albicans [4]) [%] | Activity (Candida albicans [5]) [%] | inhibition of growth at 16 µg/mL (Candida albicans [6]) [%] | MIC90 (Candida albicans [7]) [µg/mL] | Activity (Candida albicans [8]) [%] | Activity (Candida albicans [9]) [%] | inhibition of growth at 16 µg/mL (Candida albicans [10]) [%] | Activity (Candida albicans [11]) [%] | inhibition of growth at 1 µg/mL (Candida albicans [12]) [%] | Activity (Candida albicans [13]) [%] | inhibition of growth at 4 µg/mL (Candida albicans [14]) [%] | inhibition of growth at 4 µg/mL (Candida albicans [15]) [%] | MIC90 (Candida albicans [16]) [µg/mL] | inhibition of growth at 2 µg/mL (Candida albicans [17]) [%] | inhibition of growth at 1 µg/mL (Candida albicans [18]) [%] | Activity (Candida albicans [19]) [%] | inhibition of growth at 4 µg/mL (Candida albicans [20]) [%] | also measured |
| --- | --- | --- | --- | --- | --- | --- | --- | --- | --- | --- | --- | --- | --- | --- | --- | --- | --- | --- | --- | --- | --- |
| NNc1ccc(S(=O)(=O)C(Cl)(Br)Br)cc1[N+](=O)[O-] | 0.81 | 100 | 1.6 | 99.7 | 2.25 | 100 | 4 (≈ 9.45 µM) | 1.32 | 0.76 | 100 | 1.5 | 97.4 | 0.56 | 100 | 99.3 | 4 (≈ 9.45 µM) | 100 | 98.8 | 1.86 | 100 | inhibition of growth at 0.5 µg/mL (Candida albicans [21]): 97%; Activity (Candida albicans [22]): 0.75%; MIC90 (Candida albicans [23]): 4 µg/mL (≈ 9.45 µM); inhibition of growth at 0.5 µg/mL (Candida albicans [24]): 81.8%; inhibition of growth at 2 µg/mL (Candida albicans [25]): 99.7%; inhibition of growth at 8 µg/mL (Candida albicans [26]): 100%; Activity (Candida albicans [27]): 1.66%; Activity (Candida albicans [28]): 0.89%; Activity (Candida albicans [29]): 2.74% |
| O=[N+]([O-])c1cc(S(=O)(=O)C(Cl)(Cl)Br)ccc1Cl | 0.99 | 99.6 | 0.68 | 99.4 | 0.43 | 99.5 | 16 (≈ 41.7 µM) | 0.9 | 1.39 | 99.8 | 0.75 | 98.8 | 0.35 | 99 | 99.3 | 16 (≈ 41.7 µM) | 98.8 | 98.9 | 2.38 | 99 | inhibition of growth at 0.5 µg/mL (Candida albicans [21]): 98.6%; Activity (Candida albicans [22]): 1.26%; MIC90 (Candida albicans [23]): 16 µg/mL (≈ 41.7 µM); inhibition of growth at 0.5 µg/mL (Candida albicans [24]): 98.7%; inhibition of growth at 2 µg/mL (Candida albicans [25]): 98.9%; inhibition of growth at 8 µg/mL (Candida albicans [26]): 99.3%; Activity (Candida albicans [27]): 0.38%; Activity (Candida albicans [28]): 0.77%; Activity (Candida albicans [29]): 1.02% |
| O=[N+]([O-])c1cc(S(=O)(=O)C(Cl)Cl)ccc1Cl | 1.06 | 99.4 | 1.19 | 99.2 | 0.42 | 99.7 | 16 (≈ 52.5 µM) | 1.1 | 1.28 | 99.4 | 1.68 | 99.2 | 0.8 | 99.5 | 98.5 | 16 (≈ 52.5 µM) | 99.1 | 99 | 1.43 | 99.2 | inhibition of growth at 0.5 µg/mL (Candida albicans [21]): 99.1%; Activity (Candida albicans [22]): 2.24%; MIC90 (Candida albicans [23]): 16 µg/mL (≈ 52.5 µM); inhibition of growth at 0.5 µg/mL (Candida albicans [24]): 99.1%; inhibition of growth at 2 µg/mL (Candida albicans [25]): 99.4%; inhibition of growth at 8 µg/mL (Candida albicans [26]): 99.2%; Activity (Candida albicans [27]): 0.48%; Activity (Candida albicans [28]): 0.79%; Activity (Candida albicans [29]): 0.36% |
